Experimental data taken from article PMC4506688 (Pharmacology Research & Perspectives, 2015).

Tests used:
CB2 = CB2 (Homo sapiens, UniProt P34972); test: ACTOne cell-based cAMP assay in HEK-CNG+CB2 cells; details: HEK-CNG+CB2, control agonist
CB1 = CB1 (Homo sapiens, UniProt P21554); test: ACTOne cell-based cAMP assay in HEK-CNG+CB1 cells; details: HEK-CNG+CB1, control agonist
parental HEK-CNG cells = test: ACTOne cell-based cAMP assay in parental HEK-CNG cells; parameters: species or system human
C8B4 murine microglia = test: On cell polarization assay; format: cell-based; details: 1 μg/mL LPS, ligand at EC50 added 1 h after LPS, 24 h
Procedure, shortened: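 C8B4 microglia were seeded at 20,000 cells/well in DMEM with 10% FBS, then switched to 1% FBS the next day. On day 3, LPS was added (final 1 μg/mL), followed 1 h later by the test compound in LPS-containing medium. After 24 h, cells were given anti-CD16/32 or anti-CD206 antibody (2 μg/mL, 2 h), then a SULFO-TAG secondary (2 h). The electrochemiluminescence read-out was normalized to LPS control and analyzed by ANOVA.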

[1] = reported; ref Wohnsland and Faller [2001]; cited from earlier work

Sequence of CB1 (P21554 whole entry): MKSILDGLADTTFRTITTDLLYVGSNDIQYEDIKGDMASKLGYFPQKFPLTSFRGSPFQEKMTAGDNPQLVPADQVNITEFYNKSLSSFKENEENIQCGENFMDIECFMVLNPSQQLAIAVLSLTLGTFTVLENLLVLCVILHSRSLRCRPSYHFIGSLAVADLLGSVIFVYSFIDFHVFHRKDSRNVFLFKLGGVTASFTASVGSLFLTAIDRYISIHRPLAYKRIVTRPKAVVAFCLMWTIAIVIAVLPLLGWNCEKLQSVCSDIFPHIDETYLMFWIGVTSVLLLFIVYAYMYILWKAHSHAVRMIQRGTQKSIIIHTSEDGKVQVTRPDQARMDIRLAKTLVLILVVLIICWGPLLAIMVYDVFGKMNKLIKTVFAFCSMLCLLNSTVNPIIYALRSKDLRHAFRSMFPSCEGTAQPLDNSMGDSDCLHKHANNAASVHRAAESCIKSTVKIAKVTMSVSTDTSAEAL
Sequence of CB2 (P34972 whole entry): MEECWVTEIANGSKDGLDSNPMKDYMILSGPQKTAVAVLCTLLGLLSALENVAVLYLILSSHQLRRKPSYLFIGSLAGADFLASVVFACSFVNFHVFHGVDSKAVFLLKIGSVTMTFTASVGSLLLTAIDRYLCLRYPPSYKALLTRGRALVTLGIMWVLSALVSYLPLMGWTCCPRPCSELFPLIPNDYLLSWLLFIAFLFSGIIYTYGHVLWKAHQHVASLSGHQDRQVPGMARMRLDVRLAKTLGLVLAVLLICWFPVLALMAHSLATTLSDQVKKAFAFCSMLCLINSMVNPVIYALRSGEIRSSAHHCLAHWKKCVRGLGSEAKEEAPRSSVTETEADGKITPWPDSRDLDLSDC

| Molecule | CD16/32 (M1 marker) expression compared to LPS control (C8B4 murine microglia) | CD206 (M2 marker) expression compared to LPS control (C8B4 murine microglia) | also measured |
| --- | --- | --- | --- |
| CCCCCCC(C)(C)c1ccc([C@@H]2C[C@H](O)CC[C@H]2CCCO)c(O)c1 [CP 55,940, 2-[(1R,2R,5R)-5-hydroxy-2-(3-hydroxypropyl)cyclohexyl]-5-(2-methyloctan-2-yl)phenol] | – | – | Average reduction in cAMP response (CB2): 90%; Average reduction in cAMP response (CB1): 90%; Change in cAMP-driven fluorescence / cAMP response (parental HEK-CNG cells): no response was observed |
| CCCCCCC(C)(C)c1cc(OC)c([C@@H]2C=C(CO)[C@@H]3C[C@H]2C3(C)C)c(OC)c1 [HU 308] | only HU 308 did so significantly (P < 0.001) | significantly decreased CD206 | – |
| CCCC(C)(C)c1ccc2c(c1)OC(C)(C)[C@@H]1CC=C(C)C[C@@H]21 [JWH 133] | decreased CD16/32 expression compared to LPS controls | significantly decreased CD206 | – |
| CN1C(C(=O)Nc2ccccn2)=C(O)c2ccccc2S1(=O)=O [piroxicam] | – | – | Absorbed in humans [1]: 90–100% |
| SR 144528 | also decreased CD16/32 expression in comparison to LPS control | significantly increased CD206 | – |
